Consider six molecules from PubChem BioAssay AID463148 (The Scripps Research Institute Molecular Screening Center, 2010).

Active and inactive are the calls of the source.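 The calls were made as follows: active = fold change inhibition above 1.5; inactive = the rest.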

For the experiment, the system named is GAL4DBD-VP16 transactivation domain fusion (Human herpesvirus 1 VP16). The experiment is described as follows: inhibition of VP16-driven luciferase reporter – cell-based, luminescence, HEK293T, powder samples, counter-screen for RORA inverse agonist project, late-stage follow-up (AID 463148). The settings on record: HEK293T GAL4-VP16 UAS-luciferase, 18-24 h, at 10 µM, active compounds read high. The procedure, abridged:
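Assay system: transfected HEK293T GAL4-VP16 UAS-luciferase reporter cells; Incubation: 20 h compound exposure after transfection; Measured by: luciferase luminescence; Read-out: fold change relative to DMSO wells; Control set: DMSO vehicle wells; Repeats: six replicates per compound, averaged.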
In general terms: Reporter assays use an easily measured gene product as a stand-in for the process of interest.
As to `O=C(Nc1ccc(C(O)(C(F)(F)F)C(F)(F)F)cc1)c1ccccc1C(F)(F)F`, the fold change inhibition was 0.941 (inactive).
For the molecule `O=C(Nc1ccc(C(O)(C(F)(F)F)C(F)(F)F)cc1)c1c(F)cccc1F`, the fold change inhibition was 1.05 (inactive).
As to `O=C(Nc1ccc(C(O)(C(F)(F)F)C(F)(F)F)cc1)c1ccc(Cl)cc1`, the fold change inhibition is 1.27 (inactive).
Next, `O=S(=O)(Nc1ccc(C(O)(C(F)(F)F)C(F)(F)F)cc1)c1cccs1`: 0.97 (inactive); `O=C(Nc1ccc(C(O)(C(F)(F)F)C(F)(F)F)cc1)c1ccc(F)cc1Cl`: 1.01 (inactive).
In the case of `O=C(Nc1ccc(C(O)(C(F)(F)F)C(F)(F)F)cc1)c1ccc(F)cc1F`, the fold change inhibition is 1.68.
